Experimental findings from ChEMBL document CHEMBL2401735, “Synthesis and cytotoxicity of novel (thiazol-2-yl)hydrazine derivatives as promising anti-Candida agents” (Eur J Med Chem, 2013) are described below.

SMILES strings stand for the structures. Converted amounts (≈) assume the structure as drawn.

In general, MIC refers to the lowest concentration found to suppress growth. Broadly, the CC50 is the concentration giving 50% cytotoxicity.

Series [1] is described as follows: Cytotoxicity against human Hep2 cells assessed as cell survival fraction at 100 ug/ml after 24 hrs by trypan blue exclusion assay (reference value: 97 to 98%). The series is classed as cell-based. To be noted: HEp-2 cells, read-out: Survival.
Series [2] concerns Streptococcus alpha-hemolyticus. The series can be described thus: Antibacterial activity against Streptococcus alpha-hemolyticus assessed as growth inhibition after 18 to 22 hrs by broth microdilution method. (In broth dilution the organism is exposed to a series of concentrations in liquid medium.)
The nature of series [3]: Cytotoxicity against human Hep2 cells assessed as cell survival fraction at 0.005 ug/ml after 24 hrs by trypan blue exclusion assay (reference value: 97 to 98%). The series is classed as cell-based. To be noted: HEp-2 cells, read-out: Survival.
A further series concerns Escherichia coli. The series can be described thus: Antibacterial activity against Escherichia coli assessed as growth inhibition after 18 to 22 hrs by broth microdilution method. The series is classed as functional. The method in brief:
(§1)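 Bacterial isolates subcultured for purity, identified conventionally. Broth microdilution per NCCLS in Mueller-Hinton II broth; plates with growth control (no compound) and medium-only control, incubated 18-22 h at 35 °C. MIC taken as lowest concentration giving complete growth inhibition by unaided eye.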

Series [4] is described as follows: Cytotoxicity against human Hep2 cells assessed as reduction of cell viability after 24 hrs by trypan blue exclusion assay. The series is classed as cell-based. To be noted: HEp-2 cells. In short, it runs like this:
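Hep2 cells in DMEM with 10% FBS, penicillin-streptomycin, 5% CO₂, 37 °C. Cells at 1 × 10⁵/mL exposed 24 h to seven concentrations (0.005-100 µg/mL), DMSO ≤0.5% final; controls were medium alone, DMSO, and 1 mM sodium nitroprusside. Cells scraped, allowed 30 min recovery, mixed 1:1 with 0.4% trypan blue, counted by hemocytometer by two operators.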

The test system of another series is Nakaseomyces glabratus. The series can be described thus: Anticandida activity against Candida glabrata clinical isolate assessed as growth inhibition after 24 hrs by broth microdilution method. The series is classed as functional. The method in brief: (§2)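 Clinical Candida isolates subcultured for purity and optimal growth before testing; compounds dissolved in DMSO. Broth microdilution per NCCLS in Sabouraud dextrose broth, serial dilutions, inoculum about 10³/mL, with growth control and medium-only control; 24 h incubation at 37 °C. MIC is the lowest concentration giving complete visible inhibition.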

The nature of series [5]: Cytotoxicity against human Hep2 cells assessed as cell survival fraction at 50 ug/ml after 24 hrs by trypan blue exclusion assay (reference value: 97 to 98%). The series is classed as cell-based. The note with it: HEp-2 cells, read-out: Survival.
Series [6] can be described thus: Cytotoxicity against human Hep2 cells assessed as cell survival fraction at 5 ug/ml after 24 hrs by trypan blue exclusion assay (reference value: 97 to 98%). The series is classed as cell-based. The note with it: HEp-2 cells, read-out: Survival.
The subject of another series is Staphylococcus warneri. The series can be described thus: Antibacterial activity against Staphylococcus warneri assessed as growth inhibition after 18 to 22 hrs by broth microdilution method. The series is classed as functional. The method in brief:
as §1

For another series, the system named is Proteus mirabilis. The series can be described thus: Antibacterial activity against Proteus mirabilis assessed as growth inhibition after 18 to 22 hrs by broth microdilution method. The series is classed as functional. In short, it runs like this:
as §1

Series [7] in a line: Cytotoxicity against human Hep2 cells assessed as cell survival fraction at 10 ug/ml after 24 hrs by trypan blue exclusion assay (reference value: 97 to 98%). The series is classed as cell-based. The note with it: HEp-2 cells, read-out: Survival.
A short description of series [8]: Cytotoxicity against human Hep2 cells assessed as cell survival fraction at 0.5 ug/ml after 24 hrs by trypan blue exclusion assay (reference value: 97 to 98%). The series is classed as cell-based. To be noted: HEp-2 cells, read-out: Survival.
Series [9] can be described thus: Cytotoxicity against human Hep2 cells assessed as cell survival fraction at 0.05 ug/ml after 24 hrs by trypan blue exclusion assay (reference value: 97 to 98%). To be noted: HEp-2 cells, read-out: Survival. The series is classed as cell-based.
The test system of a further series is Staphylococcus aureus. The series can be described thus: Antibacterial activity against Staphylococcus aureus assessed as growth inhibition after 18 to 22 hrs by broth microdilution method. The series is classed as functional. In short, it runs like this: as §1
A further series deals with [Candida] sake. The series can be described thus: Anticandida activity against Candida sake clinical isolate assessed as growth inhibition after 24 hrs by broth microdilution method. The series is classed as functional. The note with it: Fermentozyma sake. In short, it runs like this:
as §2

Another series relates to Enterococcus faecalis. The series can be described thus: Antibacterial activity against […] assessed as growth inhibition after 18 to 22 hrs by broth microdilution method. The series is classed as functional. In short, it runs like this: as §1
In a further series the test system is Candida tropicalis. The series can be described thus: Anticandida activity against Candida tropicalis clinical isolate assessed as growth inhibition after 24 hrs by broth microdilution method. The series is classed as functional. In short, it runs like this: as §2
In a further series the test system is Pichia kudriavzevii. The series can be described thus: Anticandida activity against Candida krusei clinical isolate assessed as growth inhibition after 24 hrs by broth microdilution method. The series is classed as functional. In short, it runs like this:
as §2

The test system of another series is Candida parapsilosis. The series can be described thus: Anticandida activity against Candida parapsilosis clinical isolate assessed as growth inhibition after 24 hrs by broth microdilution method. The series is classed as functional. To be noted: Lodderomyces parapsilosis. The method in brief:
as §2

A further series concerns Klebsiella oxytoca. The series can be described thus: Antibacterial activity against Klebsiella oxytoca assessed as growth inhibition after 18 to 22 hrs by broth microdilution method. The series is classed as functional. In short, it runs like this: as §1
Another series relates to Enterobacter sp. The series can be described thus: Antibacterial activity against Enterobacter spp. assessed as growth inhibition after 18 to 22 hrs by broth microdilution method. The series is classed as functional. The method in brief:
as §1

The next series relates to Candida albicans. The series can be described thus: Anticandida activity against Candida albicans clinical isolate assessed as growth inhibition after 24 hrs by broth microdilution method. The series is classed as functional. In short, it runs like this:
as §2

Turning to `C/C(=N\Nc1nc(-c2ccc(Cl)cc2Cl)cs1)C1CCCCC1`, the viability at 24 h, 100 ug/ml in series [1] worked out at 0%. The MIC is > 256 µg/mL in series [2]; > 256 µg/mL with Escherichia coli; 2 µg/mL (≈ 5.43 µM) in the series on Nakaseomyces glabratus; > 256 µg/mL with Staphylococcus warneri; > 256 µg/mL in the series on Proteus mirabilis; > 256 µg/mL in the series on Staphylococcus aureus. In addition, the MIC in [Candida] sake was 2 µg/mL (≈ 5.43 µM); in the series on Enterococcus faecalis, > 256 µg/mL; in the series with Candida tropicalis, 2 µg/mL (≈ 5.43 µM); with Pichia kudriavzevii, 2 µg/mL (≈ 5.43 µM); with Candida parapsilosis, 2 µg/mL (≈ 5.43 µM); in the series on Klebsiella oxytoca it was > 256 µg/mL. Besides, the MIC with Enterobacter sp. was > 256 µg/mL; in the series with Candida albicans, 0.25 µg/mL (≈ 0.679 µM). In addition, in series [3], the viability at 24 h, 0.005 ug/ml was determined as 97.2%. Moreover, the CC50 at 24 h in series [4] came to 42 µg/mL (≈ 114 µM). Moreover, the viability at 24 h, 50 ug/ml in series [5] came out at 0%. Besides, the viability at 24 h, 5 ug/ml in series [6] was 94%. In series [7], the viability at 24 h, 10 ug/ml came to 88%. For the same molecule, in series [8], the viability at 24 h, 0.5 ug/ml is 95%. Moreover, the viability at 24 h, 0.05 ug/ml in series [9] was 96%.
As for `Clc1ccc(-c2csc(NN=C3CCCCCCC3)n2)c(Cl)c1`, the viability at 24 h, 100 ug/ml in [1] stood at 0%. The MIC was > 256 µg/mL in [2]; > 256 µg/mL in the series with Escherichia coli; 2 µg/mL (≈ 5.43 µM) in the series on Nakaseomyces glabratus; > 256 µg/mL with Staphylococcus warneri; > 256 µg/mL in the series on Proteus mirabilis; > 256 µg/mL in the series with Staphylococcus aureus. The MIC in [Candida] sake was 2 µg/mL (≈ 5.43 µM); with Enterococcus faecalis, > 256 µg/mL; in the series on Candida tropicalis, 2 µg/mL (≈ 5.43 µM); in the series on Pichia kudriavzevii it was 2 µg/mL (≈ 5.43 µM); with Candida parapsilosis it was 8 µg/mL (≈ 21.7 µM); with Klebsiella oxytoca, > 256 µg/mL. The MIC in the series with Enterobacter sp. is > 256 µg/mL; in the series with Candida albicans, 0.5 µg/mL (≈ 1.36 µM). The viability at 24 h, 0.005 ug/ml in series [3] was 94%. In addition, in series [4], the CC50 at 24 h is 41 µg/mL (≈ 111 µM). For the same molecule, the viability at 24 h, 50 ug/ml in [5] came out at 0%. The viability at 24 h, 5 ug/ml in [6] turned out to be 90%. Moreover, in series [7], the viability at 24 h, 10 ug/ml was determined as 87.5%. Besides, in series [8], the viability at 24 h, 0.5 ug/ml came to 92.4%. Further, the viability at 24 h, 0.05 ug/ml in series [9] came to 93%.
For `CCC(CC)=NNc1nc(-c2ccc(OC)cc2)cs1`, the MIC in [2] was > 256 µg/mL; in the series on Escherichia coli, > 256 µg/mL; with Nakaseomyces glabratus, 32 µg/mL (≈ 111 µM); in the series on Staphylococcus warneri it was > 256 µg/mL; with Proteus mirabilis, > 256 µg/mL; in the series with Staphylococcus aureus, > 256 µg/mL. The MIC is 256 µg/mL (≈ 885 µM) in series [Candida] sake; > 256 µg/mL in the series on Enterococcus faecalis; 64 µg/mL (≈ 221 µM) in the series with Candida tropicalis; 256 µg/mL (≈ 885 µM) in the series with Pichia kudriavzevii; 256 µg/mL (≈ 885 µM) in the series with Candida parapsilosis; > 256 µg/mL in the series with Klebsiella oxytoca. The results for the MIC with Enterobacter sp. and with Candida albicans were > 256 µg/mL and 16 µg/mL (≈ 55.3 µM), respectively.
Turning to `C=CCC/C(C)=N/Nc1nc(-c2ccc(OC)cc2)cs1`, the viability at 24 h, 100 ug/ml in [1] worked out at 0%. Also, the MIC is > 256 µg/mL in series [2]; > 256 µg/mL with Escherichia coli; 0.5 µg/mL (≈ 1.66 µM) in the series on Nakaseomyces glabratus; > 256 µg/mL in the series with Staphylococcus warneri; > 256 µg/mL in the series with Proteus mirabilis; > 256 µg/mL in the series with Staphylococcus aureus. The minimum inhibitory concentration (MIC) in [Candida] sake is 2 µg/mL (≈ 6.64 µM); in the series on Enterococcus faecalis it was > 256 µg/mL; in the series with Candida tropicalis, 2 µg/mL (≈ 6.64 µM); in the series with Pichia kudriavzevii, 2 µg/mL (≈ 6.64 µM); in the series with Candida parapsilosis, 2 µg/mL (≈ 6.64 µM); with Klebsiella oxytoca, > 256 µg/mL. For the same molecule, the minimal inhibitory concentration (MIC) in the series on Enterobacter sp. was > 256 µg/mL; with Candida albicans it was 0.5 µg/mL (≈ 1.66 µM). The viability at 24 h, 0.005 ug/ml in series [3] worked out at 94%. In [4], the 50% cytotoxic concentration (CC50) at 24 h was 35 µg/mL (≈ 116 µM). In addition, the viability at 24 h, 50 ug/ml in series [5] came out at 0%. The viability at 24 h, 5 ug/ml in series [6] came to 84%. Besides, in [7], the viability at 24 h, 10 ug/ml came out at 72.4%. Besides, the viability at 24 h, 0.5 ug/ml in [8] amounted to 83%. In addition, the viability at 24 h, 0.05 ug/ml in series [9] turned out to be 91.2%.
